Test results reported in article PMC3709443 (Natural product communications, 2009).
In brackets after ≈: the same amount, converted by molar mass. Like-named read-outs stand apart in the source and are kept apart here.

What was measured:
[1] = test system: P. falciparum D6 (chloroquine-sensitive clone); test: Antimalarial parasite LDH assay, D6 strain; assay type: cell-based, Plasmodium falciparum; conditions: for P. falciparum D6 IC50: chloroquine-sensitive clone, 72 h, pLDH readout; for IC50: Plasmodium falciparum, D6, 72 h, read-out: P. falciparum D6 IC50
[2] = test system: P. falciparum W2 (chloroquine-resistant clone); test: Antimalarial parasite LDH assay, W2 strain; assay type: cell-based, Plasmodium falciparum; conditions: for P. falciparum W2 IC50: chloroquine-resistant clone, 72 h, pLDH readout; for IC50: Plasmodium falciparum, W2, 72 h, read-out: P. falciparum W2 IC50
[3] = test system: VERO cells (monkey kidney fibroblasts); test: Cytotoxicity to VERO cells; assay type: cell-based; conditions: for VERO cells IC50: Table 2, maximum dose tested 4760 ng/mL; for IC50: Primates, Vero
[4] = test system: Leishmania donovani promastigotes; test: Antileishmanial assay; assay type: cell-based; conditions: for L. donovani IC50 / L. donovani IC90: promastigotes, 26°C, 72 hours; for IC50 / IC90: Leishmania donovani, 72 h; for IC50: read-out: L. donovani IC50; for IC90: read-out: L. donovani IC90
Method in brief: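 L. donovani promastigote culture at 2×10^6 cells/mL exposed to diluted test compound in 96-well format. Incubation 26°C, 72 h. Growth read by Alamar blue. IC50 computed from the growth-inhibition curve. Pentamidine and amphotericin B served as reference agents.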

[5] = test system: Cryptococcus neoformans ATCC 90113; test: Antimicrobial susceptibility assay, C. neoformans; assay type: cell-based; conditions: for C. neoformans IC50: first value of IC50/MIC, 50% inhibition of growth; for C. neoformans MIC: second value of IC50/MIC, no detectable growth
Method in brief: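 Modified CLSI broth dilution. Test compound in DMSO, serially diluted in 20% DMSO/saline, duplicate wells. Inoculum in assay medium to target CFU/mL, with growth, solvent and media controls. Absorbance at 630 nm before and after incubation. IC50 from percent growth vs concentration. MIC is the lowest concentration without detectable growth. MFC comes from 5 μL of clear wells plated on agar, no growth. Amphotericin B control.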

[6] = test system: Escherichia coli ATCC 35218; test: Antimicrobial susceptibility assay, E. coli; assay type: cell-based; conditions: for E. coli IC50: first value of IC50/MIC
Method in brief: (§1)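 Modified CLSI broth dilution with test compound dissolved in DMSO and serially diluted in 20% DMSO/saline, in duplicate. Inoculum prepared to target CFU/mL. Plates read at 630 nm before and after incubation. IC50 from percent growth vs concentration. MIC is the lowest concentration with no detectable growth. MBC is the lowest concentration giving no growth when 5 μL from clear wells is subcultured on agar. Ciprofloxacin control.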

[7] = test system: methicillin-resistant Staphylococcus aureus ATCC 43300 (MRS); test: Antimicrobial susceptibility assay, MRS; assay type: cell-based; conditions: for MRS IC50: first value of IC50/MIC
Method in brief: as §1

[8] = test system: Aspergillus fumigatus ATCC 90906; test: Antimicrobial susceptibility assay, A. fumigatus; assay type: cell-based; conditions: for A. fumigatus IC50: first value of IC50/MIC
Method in brief: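 Modified CLSI broth dilution. Test compound dissolved in DMSO, serially diluted in 20% DMSO/saline and plated in duplicate. Inoculum prepared in assay medium to target CFU/mL. Fluorescence (544ex/590em) read before and after incubation. IC50 from percent growth vs concentration. MIC is the lowest concentration with no detectable growth. MFC is taken from 5 μL of each clear well subcultured on agar. Amphotericin B control.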

[9] = test system: Mycobacterium intracellulare ATCC 23068; test: Antimicrobial susceptibility assay, M. intracellulare; assay type: cell-based; conditions: for M. intracellulare IC50: first value of IC50/MIC
Method in brief: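 Modified Alamar Blue procedure within modified CLSI methods. Test compound in DMSO, serially diluted in 20% DMSO/saline, duplicate wells. Inoculum in assay medium to target CFU/mL. Fluorescence 544ex/590em read before and after incubation. IC50 from percent growth vs concentration. MIC is the lowest concentration with no detectable growth. MBC from 5 μL of clear wells subcultured on agar. Ciprofloxacin control.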

[10] = test system: SK-MEL: Human malignant melanoma; test: Cytotoxicity assay; assay type: cell-based; conditions: for SK-MEL IC50: 48 hours, Neutral Red
Method in brief: (§2)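 ATCC-sourced cells seeded at 25000 cells/well and incubated 24 h. Test compound was then added at various concentrations for a further 48 h. Viable cells were measured by a modified Neutral Red procedure. IC50 was determined from dose-response curves of percent growth inhibition. Doxorubicin was the positive control and DMSO the vehicle control.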

[11] = test system: KB: Human epidermoid carcinoma; test: Cytotoxicity assay; assay type: cell-based; conditions: for KB IC50: 48 hours, Neutral Red
Method in brief: as §2

[12] = test system: BT-549: Human ductal carcinoma; test: Cytotoxicity assay; assay type: cell-based; conditions: for BT-549 IC50: 48 hours, Neutral Red
Method in brief: as §2

[13] = test system: SK-OV-3: Human ovarycarcinoma; test: Cytotoxicity assay; assay type: cell-based; conditions: for SK-OV-3 IC50: 48 hours, Neutral Red
Method in brief: as §2

[14] = test system: LLC-PK11: Pig kidney epithelial; test: Cytotoxicity assay; assay type: cell-based; conditions: 48 hours; Neutral Red
Method in brief: as §2

Row | Compound | P. falciparum D6 IC50 [1] [µg/mL] | P. falciparum W2 IC50 [2] [µg/mL] | VERO cells IC50 [3] | L. donovani IC50 [4] [µg/mL] | L. donovani IC90 [4] [µg/mL] | C. neoformans IC50 [5] [µg/mL] | C. neoformans MIC [5] [µg/mL] | E. coli IC50 [6] | MRS IC50 [7] | A. fumigatus IC50 [8] | M. intracellulare IC50 [9] | SK-MEL IC50 [10] [µg/mL] | KB IC50 [11] [µg/mL] | BT-549 IC50 [12] [µg/mL] | SK-OV-3 IC50 [13] [µg/mL] | LLC-PK11 IC50 [14] [µg/mL] | further results
1 | 6-Hydroxy-5-normethylbudmunchiamine K [Compound 4] | 0.12 | 0.27 | NC (NC = Not cytotoxic (up to the maximum dose tested of 4760 ng/mL)) | 2.1 | 7 | 6.0 | 10.0 | -/- (- =Not Active) | 20.0 µg/mL | -/- (- =Not Active) | 20.0 µg/mL | 5.7 | 5.4 | 6.0 | 6.2 | 6.0 | antimicrobial activity against C. neoformans in words [5]: weakly active
2 | CCN(CC)CCCC(C)Nc1ccnc2cc(Cl)ccc12 (stereo not drawn) [Chloroquine, chloroquine, reference compound] |  |  |  |  |  |  |  |  |  |  |  |  |  |  |  |  | IC50 [1]: 0.015 µg/mL (≈ 0.0469 µM); IC50 [2]: 0.135 µg/mL (≈ 0.422 µM); IC50 ([3]; read-out: VERO cells IC50): > 4.76 µg/mL
3 | COc1cccc2c1C(=O)c1c(O)c3c(c(O)c1C2=O)C[C@@](O)(C(=O)CO)C[C@@H]3O[C@H]1C[C@H](N)[C@H](O)[C@H](C)O1 [Doxorubicin, reference compound] |  |  |  |  |  |  |  |  |  |  |  |  |  |  |  |  | IC50 ([3]; 48 h, read-out: VERO IC50): > 5 µg/mL; IC50 ([10]; Homo sapiens, 48 h, read-out: SK-MEL IC50): 0.85 µg/mL (≈ 1.56 µM); IC50 ([11]; Homo sapiens, 48 h, read-out: KB IC50): 0.9 µg/mL (≈ 1.66 µM); IC50 ([12]; Homo sapiens, BT-549, 48 h, read-out: BT-549 IC50): 0.9 µg/mL (≈ 1.66 µM); IC50 ([13]; Homo sapiens, SK-OV-3, 48 h, read-out: SK-OV-3 IC50): 0.9 µg/mL (≈ 1.66 µM)
4 | N=C(N)c1ccc(OCCCCCOc2ccc(C(=N)N)cc2)cc1 [Pentamidine, reference compound] |  |  |  |  |  |  |  |  |  |  |  |  |  |  |  |  | IC50 [4]: 2.1 µg/mL (≈ 6.17 µM); IC90 [4]: 4 µg/mL (≈ 11.7 µM)
5 | 6-Hydroxybudmunchiamine K [Compound 2] | 0.16 | 0.22 | NC (NC = Not cytotoxic (up to the maximum dose tested of 4760 ng/mL)) | 3.4 | 7 | 10.0 | 20.0 | -/- (- =Not Active) | -/- (- =Not Active) | -/- (- =Not Active) | -/- (- =Not Active) | 5.8 | 6.0 | 6.0 | 6.5 | 5.3 | antimicrobial activity against C. neoformans in words [5]: weakly active
6 | C[C@@H]1CC[C@H]2[C@@H](C)C(=O)O[C@@H]3O[C@@]4(C)CC[C@@H]1[C@]32OO4 [Artemisinin, artemisinin, reference compound] |  |  |  |  |  |  |  |  |  |  |  |  |  |  |  |  | IC50 [1]: 0.01 µg/mL (≈ 0.0354 µM); IC50 [2]: 0.006 µg/mL (≈ 0.0213 µM); IC50 ([3]; read-out: VERO cells IC50): > 4.76 µg/mL
7 | CCCCCCCCCCCCCCCC1CC(=O)NCCCN(C)CCCCN(C)CCCN1 (stereo not drawn) [Compound 3, 5-Normethylbudmunchiamine K] | 0.14 | 0.21 | 3 µg/mL | 0.8 | 1.3 | 1.0 | 2.5 | 6.5 µg/mL | 6.5 µg/mL | -/- (- =Not Active) | 4.0 µg/mL | 2.0 | 2.3 | 2.0 | 4.8 | 2.5 | antileishmanial activity compared with pentamidine ([4]; in words): more potent than pentamidine; E. coli MIC ([6]; second value of IC50/MIC): 10.0 µg/mL; MRS MIC ([7]; second value of IC50/MIC): 10.0 µg/mL; M. intracellulare MIC ([9]; second value of IC50/MIC): 20.0 µg/mL
8 | C[C@@H]1[C@H](O)[C@@H](C)/C=C/C=C/C=C/C=C/C=C/C=C/C=C/[C@H](O[C@@H]2O[C@H](C)[C@@H](O)[C@H](N)[C@@H]2O)C[C@@H]2O[C@](O)(C[C@@H](O)C[C@@H](O)[C@H](O)CC[C@@H](O)C[C@@H](O)CC(=O)O[C@H]1C)C[C@H](O)[C@H]2C(=O)O [Amphotericin B, amphotericin B, reference compound] |  |  |  |  |  |  |  |  |  |  |  |  |  |  |  |  | IC50 [4]: 0.32 µg/mL (≈ 0.346 µM); IC90 [4]: 0.8 µg/mL (≈ 0.866 µM); IC50 ([5]; Cryptococcus neoformans, ATCC90113, read-out: C. neoformans IC50): 0.8 µg/mL (≈ 0.866 µM); MIC ([5]; Cryptococcus neoformans, ATCC90113, read-out: C. neoformans MIC): 1.25 µg/mL (≈ 1.35 µM); IC50 ([8]; Aspergillus fumigatus, ATCC90906, read-out: A. fumigatus IC50): 0.6 µg/mL (≈ 0.649 µM); MIC ([8]; Aspergillus fumigatus, ATCC90906, read-out: A. fumigatus MIC): 1.25 µg/mL (≈ 1.35 µM)
9 | O=C(O)c1cn(C2CC2)c2cc(N3CCNCC3)c(F)cc2c1=O [Ciprofloxacin, ciprofloxacin, reference compound] |  |  |  |  |  |  |  |  |  |  |  |  |  |  |  |  | IC50 ([6]; Escherichia coli, ATCC35218, read-out: E. coli IC50): 0.004 µg/mL (≈ 0.0121 µM); IC50 ([7]; Staphylococcus aureus, ATCC43300, read-out: MRS IC50): 0.09 µg/mL (≈ 0.272 µM); MIC ([7]; Staphylococcus aureus, ATCC43300, read-out: MRS MIC): 0.5 µg/mL (≈ 1.51 µM); IC50 ([9]; Mycobacterium intracellulare, ATCC23068, read-out: M. intracellulare IC50): 0.5 µg/mL (≈ 1.51 µM); MIC ([9]; Mycobacterium intracellulare, ATCC23068, read-out: M. intracellulare MIC): 1 µg/mL (≈ 3.02 µM)
